Hits are enriched below; roughly 1.7% of the tested compounds scored in any of these assays.
Vif imaging: HIV Vif self-association inhibitors, primary screen, imaging, HEK293T, single point; 0.35% of 340,000 active; HEK293T cells, Vif self-association by quenched fluorescence, 24 h; inhibition, % at 7.49 µM; in the data active = inhibition above about 50%, passing the limit was not always enough; inconclusive = no clear call, values can overlap the other calls; inactive = below about 31%
RanGTP-Impb inh: inhibitors of RanGTP-importin-beta interaction, primary screen, biochemical, FRET, CFP-Ran, YFP-importin-beta, homogeneous; cell-free CFP-Ran/YFP-importin-beta FRET ratio; inhibition, % (no concentration beside the values); 1.1% of 300,000 active;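 active = more than half of the replicate wells show a fall in the fluorescence ratio signal beyond about 16%, limit read from the data, passing the limit was not always enough; inconclusive = exactly half of the replicate wells pass the set limit; inactive = fewer than half of replicates pass the limit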
Runt-SMMHC FRET: inhibitors of RUNX1 Runt–CBFb-SMMHC binding, primary screen, biochemical, FRET, Cerulean-Runt, Venus-CBFb-SMMHC, uHTS. Runt-related transcription factor 1 (Homo sapiens) + Core-binding factor subunit beta …. Cerulean-Runt/Venus-CBFb-SMMHC FRET ratio 530/480, 1 h. inhibition, % at 20 µM. 0.74% of 220,000 active. AID 1434, 2008;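 active = mean inhibition across duplicate retests at 20 µM reaching about 50%, limit read from the data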;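 also: inhibitors lower the FRET ratio by blocking Runt binding to CBFb-SMMHC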
Target sequence (Q01196 whole entry, looked up): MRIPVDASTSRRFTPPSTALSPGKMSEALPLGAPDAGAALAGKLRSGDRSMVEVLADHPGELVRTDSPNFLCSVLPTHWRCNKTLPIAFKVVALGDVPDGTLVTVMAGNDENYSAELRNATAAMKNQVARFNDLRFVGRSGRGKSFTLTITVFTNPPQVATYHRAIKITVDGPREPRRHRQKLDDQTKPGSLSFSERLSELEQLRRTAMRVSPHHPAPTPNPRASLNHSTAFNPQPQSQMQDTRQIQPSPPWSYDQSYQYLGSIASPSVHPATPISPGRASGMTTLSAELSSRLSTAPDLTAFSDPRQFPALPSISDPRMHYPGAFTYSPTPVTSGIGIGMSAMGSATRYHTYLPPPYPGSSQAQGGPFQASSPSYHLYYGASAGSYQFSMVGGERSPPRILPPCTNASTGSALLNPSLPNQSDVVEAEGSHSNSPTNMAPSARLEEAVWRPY
Target sequence (Q13951 whole entry, looked up): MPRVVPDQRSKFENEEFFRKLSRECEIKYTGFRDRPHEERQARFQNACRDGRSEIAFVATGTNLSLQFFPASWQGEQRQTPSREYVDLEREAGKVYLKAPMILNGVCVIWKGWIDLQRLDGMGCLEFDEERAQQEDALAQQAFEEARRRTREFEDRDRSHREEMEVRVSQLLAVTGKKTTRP
Runt-CBFb FRET: inhibitors of RUNX1 Runt–CBFb binding, primary screen, biochemical, FRET, Cerulean-Runt, Venus-CBFb, uHTS. AID 1496, 2009. inhibition, % at 20 µM. Cerulean-Runt/Venus-CBFb FRET ratio 530/480, 1 h. Runt-related transcription factor 1 (Homo sapiens) + Core-binding factor subunit beta …. 0.46% of 220,000 active;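 active = inhibition over about 50% at 20 µM in the single-dose screen, limit read from the data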
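Assay system: Cerulean-tagged RUNX1 Runt domain (FRET donor) fusion protein / Amount: 100 nM each of Venus-CBFb and Cerulean-Runt domain / Medium: Tris buffer pH 7.5 with salts and BSA / Also added: Venus-CBFb 100 nM / Schedule: 1 h complex formation plus 1 h compound treatment, room temperature / Signal: FRET fluorescence / Read-out: loss of energy transfer signal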
Rce1 inhib: yeast Rce1p protease inhibitors, primary screen, biochemical, fluorescence, cell-free homogeneous; CAAX prenyl protease 2 (Saccharomyces cerevisiae (strain ATCC 204508 / S288c)), Q03530; yeast membranes, quenched prenylated peptide cleavage fluorescence; calls only; 0.27% of 290,000 active; AID 2563, 2010;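 active = fall in fluorescence gain of 50% or more versus controls, with final raw signal at or below 3038400; inconclusive = same 50% fall but final raw signal above 3038400; inactive = fall in fluorescence gain under 50%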
Hits are given with their value; i = inactive; ? = inconclusive; nt = no result given; + = active, no number.

SMILES | Vif imaging | RanGTP-Impb inh | Runt-SMMHC FRET | Runt-CBFb FRET | Rce1 inhib
COc1cccc(OC)c1C(=O)OCC(=O)NC1CCCCCC1 | i | nt | nt | nt | nt
CN1/C(=C\C=C(/C#N)C(=O)Nc2ccc(Cl)cc2)C(C)(C)c2ccccc21 | nt | 27.6 | i | i | i
CC(C)(C)OC(=O)NCCC(=O)Oc1ccc2ccc(=O)oc2c1 | i | i | 68 | i | i
CCOC1=C2CN(S(=O)(=O)c3ccc(C)cc3)[C@@H](c3ccccc3)C[C@H]2[C@H]2C(=O)N(c3ccccc3)C(=O)[C@H]2C1 | i | nt | nt | nt | nt
CCC(C)n1c(=N)c(C#N)cc2c(=O)n3ccccc3nc21 (stereo unspecified) | i | 177 | 95 | 92 | i
CC1(C)Cc2c(sc3ncn4c(=S)[nH]nc4c23)CO1 | i | i | 60 | i | i
CC(OC(=O)c1ccccc1C(=O)O)c1ccccc1 (stereo unspecified) | 53 | nt | nt | nt | nt
CCCNC(=O)c1c(N)n(-c2cccc(OC)c2)c2nc3ccccc3nc12 | i | 80 | i | 62 | i
COC(=O)C(NC(C)=O)(Nc1ccc(C)cn1)C(F)(F)F (stereo unspecified) | i | i | i | i | i
CC(CN)(NS(=O)(=O)c1ccccc1)c1ccccc1 (stereo unspecified) | 66 | i | nt | nt | i
CC1CN(c2nc3ccccn3c(=O)c2/C=C(\C#N)C(N)=O)CC(C)O1 (stereo unspecified) | i | i | i | 94 | i
Cc1cc(/C=C2\NC(=S)N(C)C2=O)ccc1N1CCCC1 | + | i | i | i | i
CCN(CC(=O)Nc1cc(Cl)ccc1C)C(=O)c1ccc(N2CCCC2=O)cc1 | i | nt | nt | nt | nt
COCCNC(=O)/C(C#N)=C/c1c(N2CC(C)OC(C)C2)nc2ccccn2c1=O (stereo unspecified) | i | i | 82 | i | i
CCCc1nnc(NC(=O)c2cc3ccccc3oc2=O)s1 | i | i | i | i | i
C/C(=N\Nc1nc2ccccc2s1)c1cccs1 | i | 22 | i | i | i
CCOc1ccc(S(=O)(=O)NCCC(=O)NCCOc2ccccc2)cc1 | i | i | nt | nt | i
COc1cccc(C2CC(=O)C3=C(C2)Nc2ccccc2N(C(=O)CCC(=O)O)C3c2ccc(F)cc2)c1 (stereo unspecified) | i | i | i | i | +
COc1cccc(CNc2nc3nc(C)cc(C)n3n2)c1 | i | i | i | i | +
CCCCn1c(NC(=O)c2ccco2)c(S(=O)(=O)c2ccc(C)cc2)c2nc3ccccc3nc21 | i | 49 | i | i | i
O=C1OCCN1C(=O)[C@H]1[C@H](c2ccc(Cl)cc2)C(c2ccc(F)cc2)=NN1c1ccc(Br)cc1 | i | nt | nt | nt | nt
Cc1cc(C)cc(NC(=S)N2CCC(NC(=O)c3ccccc3C)CC2)c1 | i | i | i | i | i
O=c1cc(N2CCCCC2)nc2n1CCCS2 | i | 159 | i | i | i
O=C(Nc1cccc(C(=O)O)c1)/C(=C\c1ccccc1Cl)NC(=O)c1ccco1 | i | i | nt | nt | i
CC(=O)N1CCc2c(sc(NC(=O)CN3C(=O)c4ccccc4C3=O)c2C(N)=O)C1 | i | i | i | i | i
SMILES | Vif imaging | RanGTP-Impb inh | Runt-SMMHC FRET | Runt-CBFb FRET | Rce1 inhib
O=C(CN1CCC(NC(=O)c2ccc(Br)cc2)CC1)NCc1cccs1 | i | i | i | i | +
COc1ccccc1C=NNC(=O)C(=O)NN=Cc1ccccc1OC | i | nt | nt | nt | nt
O=C(NC(=S)NNC(=O)c1ccccc1[N+](=O)[O-])c1ccccc1 | i | i | i | i | i
COc1ccc(C2CC(c3ccncc3)=NN2c2ccc(S(N)(=O)=O)cc2)cc1 (stereo unspecified) | 93 | nt | nt | nt | nt
Cc1ccc(S(=O)(=O)N2CCOCC2)cc1NC(=O)COC(=O)c1cccc(Cl)c1Cl | i | nt | nt | nt | nt
COc1ccc(C2C3=C(CC(c4ccco4)CC3=O)Nc3ccccc3N2C(C)=O)cc1 (stereo unspecified) | i | i | i | i | i
COc1ccc(C2c3ccc(O)cc3Oc3ncn(CC(C)C)c(=N)c32)cc1 (stereo unspecified) | i | i | 62 | i | i
CN(C)CC1CCCCC1OC(=O)c1ccc(Cl)cc1 (stereo unspecified) | i | i | i | i | i
